From ChEMBL document CHEMBL1777771, “Efficient synthesis and chiral separation of 11C-labeled ibuprofen assisted by DMSO for imaging of in vivo behavior of the individual isomers by positron emission tomography” (Bioorg Med Chem, 2011) come the findings set out here.

Holding throughout (type): ADME, organism-based
Settings in all cases: in vivo, 0.5 h; call rule not given here

The test system of series [1] is Mus musculus. Briefly: Biodistribution in LPS treated BALB/c mouse anti-collagen antibody-induced arthritis model arthritic joints at 9 to 12 MBq, iv after 30 mins by PET analysis. The gist of the method:
(§1)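 Male BALB/c mice, 6–7 wk. Arthritis induced with an iv anti-type II collagen mAb cocktail (1.5 mg), then ip LPS (30 μg) on day 3; mice used 4 days after LPS with a score of 3 in each limb. Enantiomer given as an iv bolus (<0.18 nmol, in saline). Dynamic PET for 30 min under isoflurane. VOIs drawn on ankles and heart; SUV time-activity curves. Each mouse received both isomers 5 h apart.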

The subject of series [2] is Mus musculus. Briefly: Biodistribution in LPS treated BALB/c mouse anti-collagen antibody-induced arthritis model ankle of hindlimb at 9 to 12 MBq, iv after 30 mins by PET analysis relative to normal mouse. The gist of the method: as §1
For series [3], the system named is Heart. The series can be described thus: Biodistribution in LPS treated BALB/c mouse anti-collagen antibody-induced arthritis model heart at 9 to 12 MBq, iv after 30 mins by PET analysis. The method, boiled down:
as §1

Series [4] deals with Mus musculus. Briefly: Biodistribution in mouse cerebrum at 9 to 12 MBq, iv after 30 mins by PET analysis. The gist of the method:
(§2)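 Normal male BALB/c mice, 6–7 wk, under isoflurane with a heating pad. Each enantiomer given as a 0.2 mL iv bolus (<0.18 nmol) diluted in saline. PET acquired for 30 min in 13 frames and reconstructed by FBP without attenuation correction. Regional radioactivity taken from VOI analysis of time-activity curves.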

In series [5] the test system is Liver. Briefly: Biodistribution in mouse liver at 9 to 12 MBq, iv after 30 mins by PET analysis. The gist of the method: as §2
For series [6], the system named is Kidney. The series can be described thus: Biodistribution in mouse kidney at 9 to 12 MBq, iv after 30 mins by PET analysis. The gist of the method:
as §2

The test system of series [7] is Urinary bladder. The series can be described thus: Biodistribution in mouse bladder at 9 to 12 MBq, iv after 30 mins by PET analysis. The gist of the method: as §2
Series [8] concerns Plasma. Briefly: Drug level in mouse plasma assessed as fraction of metabolites level at 70 to 125 MBq, iv after 30 mins by HPLC analysis. The method, boiled down:
(§3)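 Normal mice, 20–25 g, n = 3 per isomer; iv dose <0.43 nmol. Decapitated at 30 min. Heparinized blood centrifuged to plasma; plasma radioactivity counted in a dose calibrator as % dose/mL. Plasma deproteinized with 2 volumes of ethanol and filtered, then run on chiral reversed-phase OJ-RH HPLC with radiodetection. Peaks identified by co-injected unlabeled ibuprofen; fractions decay- and baseline-corrected; mean ± SD.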

Series [9] relates to Plasma. The series can be described thus: Drug level in mouse plasma assessed as (R)-[11C]-ibuprofen level at 70 to 125 MBq, iv after 30 mins by HPLC analysis. The method, boiled down:
as §3

For series [10], the system named is Plasma. Briefly: Drug level in mouse plasma assessed as (S)-[11C]-ibuprofen level at 70 to 125 MBq, iv after 30 mins by HPLC analysis. The method, boiled down:
as §3

Series [11] deals with Plasma. The series can be described thus: Drug level in mouse plasma assessed as [11C]-ibuprofen level at 70 to 125 MBq, iv after 30 mins by HPLC analysis. The gist of the method:
as §3

Series [12] relates to Plasma. The series can be described thus: Drug level in mouse plasma at 70 to 125 MBq, iv after 30 mins by HPLC analysis. The gist of the method:
as §3

Series [13] has as its system Plasma. The series can be described thus: Drug level in mouse plasma assessed as radioactivity of [11C]-ibuprofen at 70 to 125 MBq, iv after 30 mins by HPLC analysis. The gist of the method: as §3

Structures are written as SMILES.

For the compound `CC(C)Cc1ccc([C@@H]([11CH3])C(=O)O)cc1`, the Drug uptake result in [1] is “Active”; in series [3] it was “Not Active”; in series [4] it was “Active”; in series [5], “Active”; in [6], “Active”; in series [7], “Active”. Further, the Drug uptake in series [8] is 25%; in series [9], 23%; in [10] it was 52%; in [11], 75%; in series [12], 8.3 %ID/ml; in series [13] it was 5.9 %ID/ml. In addition, the “fold change (FC)” value in [2] is listed as greater than 2.

Turning to `CC(C)Cc1ccc([C@H]([11CH3])C(=O)O)cc1`, the Drug uptake result in series [1] is “Active”; in series [3] it was “Not Active”; in series [4], “Active”; in [5], “Active”; in [6], “Active”; in series [7], “Active”. Also, the Drug uptake in series [8] was determined as 34%; in series [9] it was 0.78%; in series [10], 65%; in series [11], 66%; in [12], 8.9 %ID/ml; in series [13], 6.2 %ID/ml. The “fold change (FC)” value in series [2] is on record as greater than 2.
